In ChEMBL document CHEMBL5344415, “Synthesis and Characterization of Phenylalanine Amides Active against Mycobacterium abscessus and Other Mycobacteria” (J Med Chem, 2023):
≈ marks a conversion by molar mass, not a printed value.

How the values were obtained:
[1] = test system: Mycobacteroides abscessus; experiment: Antibacterial activity against Mycobacterium abscessus ATCC 19977 expressing tomato RFP infected in human THP-1 cells assessed as bacterial growth inhibition incubated for 4 days in RPMI medium by RFP fluorescence based assay; type: functional; conditions: ATCC 19977, 96 h, time 4 day
Method in brief: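 RFP M. abscessus washed, moved into RPMI, filtered through 5 µm and opsonised with 10 % human serum for 30 min. THP-1 cells infected at MOI 5:1 with PMA 40 ng/mL for 4 h at 37 °C, then washed. Infected cells (1x10⁵/well) given a ten-point twofold series. Incubated 4 days at 37 °C, 5 % CO₂. Cells PFA-fixed and DAPI-stained. RFP quantified by imaging. Controls were DMSO and 1.5 µM bedaquiline. Duplicate.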

[2] = test system: Mycobacteroides abscessus; experiment: Antibacterial activity against Mycobacterium abscessus ATCC 19977 expressing tomato RFP assessed as bacterial growth inhibition incubated for 3 days in 7H9 medium by RFP fluorescence based broth microdilution method; type: functional; conditions: ATCC 19977, 72 h, time 3 day
Method in brief: (§1)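 Broth microdilution in 7H9 with 10 % ADS and 0.05 % Tween 80. Twofold nine-point dilution series. Inoculum 5 x 10⁵ cells/mL taken from a mid-log preculture. Incubation at 37 °C, 3 days for M. smegmatis and M. abscessus, 5 days for M. intracellulare. Read-out by RFP fluorescence (ex 544/em 590 nm). Controls were 1 % DMSO and 100 μM amikacin. MIC₉₀ from duplicates, averaged.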

[3] = test system: Mycobacterium intracellulare; experiment: Antibacterial activity against Mycobacterium intracellulare ATCC 35761 expressing tomato RFP assessed as bacterial growth inhibition incubated for 5 days in 7H9 medium by RFP fluorescence based broth microdilution method; type: functional; conditions: ATCC 35761, 120 h, time 5 day; method in brief: as §1
[4] = Kinetic solubility of compound in PBS at 0.78 to 500 uM measured immediately by nephelometric method; type: physicochemical; conditions: buffer, dose 0.78-500 µM
Method in brief: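 DMSO stocks prediluted in DMSO, then diluted 1:50 into PBS (2 % DMSO final) and read immediately by nephelometry at 0.78–500 μM; blank-corrected data fitted by segmental regression; quadruplicates from one stock.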

[5] = test system: MCF7; experiment: Cytotoxicity against human MCF7 cells assessed as reduction in cell viability incubated for 72 hrs by SRB assay; type: toxicity, cell-based
[6] = test system: HT-29; experiment: Cytotoxicity against human HT-29 cells assessed as reduction in cell viability incubated for 72 hrs by SRB assay; type: toxicity, cell-based
[7] = Cytotoxicity against mouse NIH3T3 cells assessed as reduction in cell viability incubated for 72 hrs by SRB assay; type: toxicity, cell-based; conditions: mouse, NIH3T3 cells
[8] = test system: Mycobacterium tuberculosis; experiment: Antibacterial activity against Mycobacterium tuberculosis H37Rv ATCC 27294 assessed as bacterial growth inhibition incubated for 7 days in 7H9 medium by optical density based microplate reader analysis; type: functional; conditions: H37Rv ATCC 27294, 168 h, time 7 day
Method in brief: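 Compounds serially diluted in flat-bottom 96-well plates. Mid-log culture mixed in to a final OD₆₀₀ of 0.05. Sealed plates incubated in humidified boxes at 37 °C for 7 days with shaking at 80 rpm. Turbidity read at 600 nm. MIC₉₀ taken from dose–response curves. Two biological replicates, averaged.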

[9] = test system: HeLa; experiment: Cytotoxicity against human HeLa cells assessed as reduction in cell viability incubated for 72 hrs by SRB assay; type: toxicity, cell-based
[10] = test system: Mycobacteroides abscessus; experiment: Antibacterial activity against Mycobacterium abscessus Bamboo harboring inactive clarithromycin-sensitive erm41 C28 sequevar assessed as bacterial growth inhibition incubated for 3 days in 7H9 medium by optical density based method; type: functional; conditions: 72 h, time 3 day
[11] = test system: A2780; experiment: Cytotoxicity against human A2780 cells assessed as reduction in cell viability incubated for 72 hrs by SRB assay; type: toxicity, cell-based
[12] = test system: A-375; experiment: Cytotoxicity against human A-375 cells assessed as reduction in cell viability incubated for 72 hrs by SRB assay; type: toxicity, cell-based
[13] = test system: Mycolicibacterium smegmatis; experiment: Antibacterial activity against Mycobacterium smegmatis mc2 155 expressing tomato RFP assessed as bacterial growth inhibition incubated for 3 days in 7H9 medium by RFP fluorescence based broth microdilution method; type: functional; conditions: mc2 155, 72 h, time 3 day; method in brief: as §1
[14] = test system: Mycobacteroides abscessus; experiment: Antibacterial activity against Mycobacterium abscessus ATCC 19977 expressing tomato RFP assessed as bacterial growth inhibition incubated for 3 days in MHII medium by RFP fluorescence based broth microdilution method; type: functional; conditions: ATCC 19977, 72 h, time 3 day
Method in brief: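 Broth microdilution in MHII broth with 0.05 % Tween 80, against the RFP-expressing strain. Twofold nine-point dilution series. Inoculum 5 x 10⁵ cells/mL from a mid-log preculture. Incubated 3 days at 37 °C. Read-out by RFP fluorescence (ex 544/em 590 nm). Controls were 1 % DMSO and 100 μM amikacin. MIC₉₀ from duplicates, averaged.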

Structure (SMILES) | MIC50 [1] [µM] | MIC90 [1] [µM] | MIC90 [2] [µM] | MIC90 [3] [µM] | Kinetic_solubility [4] [µM] | EC50 [5] [µM] | EC50 [6] [µM] | EC50 at 72 h [7] [µM] | MIC90 [8] [µM] | EC50 [9] [µM] | MIC50 [10] [µM] | MIC90 [10] [µM] | EC50 [11] [µM] | EC50 [12] [µM] | MIC90 [13] [µM] | MIC90 [14] [µM]
O=C(N[C@H](Cc1ccc(O)cc1)C(=O)Nc1cc(F)ccc1N1CCSCC1)c1cccs1 | 12.5 (≈ 6.07 µg/mL) | 50 (≈ 24.3 µg/mL) | 12.5 (≈ 6.07 µg/mL) | 0.1 (≈ 0.0486 µg/mL) | 78 | > 30 | > 30 | > 30 | 0.78 (≈ 0.379 µg/mL) | > 30 | 1.6 (≈ 0.777 µg/mL) | 15 (≈ 7.28 µg/mL) | > 30 | > 30 | 12.5 (≈ 6.07 µg/mL) | 
O=C(N[C@H](Cc1ccsc1)C(=O)Nc1ccccc1N1CC[S+]([O-])CC1)c1cccs1 | 12.5 (≈ 5.92 µg/mL) | 100 (≈ 47.4 µg/mL) | 6.25 (≈ 2.96 µg/mL) | 0.2 (≈ 0.0947 µg/mL) | 74 | > 30 | > 30 | > 30 | 6.25 (≈ 2.96 µg/mL) | > 30 | 3.4 (≈ 1.61 µg/mL) | 15 (≈ 7.1 µg/mL) | > 30 | > 30 | 3.13 (≈ 1.48 µg/mL) | 12.5 (≈ 5.92 µg/mL)
O=C(N[C@H](Cc1ccccc1)C(=O)Nc1ccccc1C1CCSCC1)c1cccs1 | > 100 | > 100 | 50 (≈ 22.5 µg/mL) | 6.25 (≈ 2.82 µg/mL) | 39 | > 30 | > 30 | > 30 | > 25 | > 30 | 21 (≈ 9.46 µg/mL) | 44 (≈ 19.8 µg/mL) | > 30 | > 30 | 6.25 (≈ 2.82 µg/mL) | 100 (≈ 45.1 µg/mL)
O=C(N[C@H](Cc1ccsc1)C(=O)Nc1ccccc1N1CC[S+]([O-])CC1)c1ccccc1F | 6.25 (≈ 3.04 µg/mL) | 50 (≈ 24.3 µg/mL) | 6.25 (≈ 3.04 µg/mL) | 0.2 (≈ 0.0971 µg/mL) | 96 | > 30 | > 30 | > 30 | 3.13 (≈ 1.52 µg/mL) | > 30 | 1.5 (≈ 0.728 µg/mL) | 4.4 (≈ 2.14 µg/mL) | > 30 | > 30 | 1.56 (≈ 0.758 µg/mL) | 12.5 (≈ 6.07 µg/mL)
O=C(N[C@H](Cc1ccsc1)C(=O)Nc1ccccc1N1CCOCC1)c1ccccc1F | 6.25 (≈ 2.83 µg/mL) | 25 (≈ 11.3 µg/mL) | 12.5 (≈ 5.67 µg/mL) | 0.78 (≈ 0.354 µg/mL) | 31 | > 30 | > 30 | > 30 | 3.13 (≈ 1.42 µg/mL) | > 30 | 1.9 (≈ 0.862 µg/mL) | 7 (≈ 3.17 µg/mL) | > 30 | > 30 | 1.56 (≈ 0.708 µg/mL) | 12.5 (≈ 5.67 µg/mL)
O=C(N[C@H](Cc1cccs1)C(=O)Nc1ccccc1N1CC[S+]([O-])CC1)c1cccs1 | 12.5 (≈ 5.92 µg/mL) | 100 (≈ 47.4 µg/mL) | 12.5 (≈ 5.92 µg/mL) | 0.2 (≈ 0.0947 µg/mL) | 60 | > 30 | > 30 | > 30 | 3.13 (≈ 1.48 µg/mL) | > 30 | 1.3 (≈ 0.616 µg/mL) | 5.8 (≈ 2.75 µg/mL) | > 30 | > 30 | 3.13 (≈ 1.48 µg/mL) | 12.5 (≈ 5.92 µg/mL)
O=C(N[C@H](Cc1cccs1)C(=O)Nc1ccccc1N1CCOCC1)c1ccccc1F | 6.25 (≈ 2.83 µg/mL) | 25 (≈ 11.3 µg/mL) | 6.25 (≈ 2.83 µg/mL) | 0.78 (≈ 0.354 µg/mL) | 39 | > 30 | > 30 | > 30 | 3.13 (≈ 1.42 µg/mL) | > 30 | 2 (≈ 0.907 µg/mL) | 7 (≈ 3.17 µg/mL) | > 30 | > 30 | 1.56 (≈ 0.708 µg/mL) | 12.5 (≈ 5.67 µg/mL)
O=C(N[C@H](Cc1ccc(O)cc1)C(=O)Nc1cc(F)ccc1N1CCS(=O)(=O)CC1)c1cccs1 | 6.25 (≈ 3.24 µg/mL) | 25 (≈ 12.9 µg/mL) | 6.25 (≈ 3.24 µg/mL) | 0.05 (≈ 0.0259 µg/mL) | 170 | > 30 | 29.8 | > 30 | 0.78 (≈ 0.404 µg/mL) | > 30 | 0.4 (≈ 0.207 µg/mL) | 9 (≈ 4.66 µg/mL) | 29.7 | > 30 | 6.25 (≈ 3.24 µg/mL) | 3.13 (≈ 1.62 µg/mL)
